For data set [1], the system named is HepG2. Description: Down regulation of precursor and mature forms of SREBP-2 protein expression in human HepG2 cells after 24 hrs by Western blotting analysis. As to conditions: dose 5-80 µM. It counts as functional, cell-based. The procedure, abridged: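 HepG2 cells treated 24 h at the indicated doses and lysed in RIPA buffer with protease inhibitors; protein quantified by BCA. Lysates run on 10% SDS-PAGE and blotted to nitrocellulose. After 5% milk block, primary antibody applied overnight at 4 °C and secondary 1 h at room temperature. β-actin served as loading reference.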
For orientation: A western blot detects proteins with antibodies after separation by electrophoresis.

For data set [2], the target named is T1, Sterol regulatory element-binding protein 1 (Homo sapiens) (UniProt P36956).
T1 sequence (whole entry): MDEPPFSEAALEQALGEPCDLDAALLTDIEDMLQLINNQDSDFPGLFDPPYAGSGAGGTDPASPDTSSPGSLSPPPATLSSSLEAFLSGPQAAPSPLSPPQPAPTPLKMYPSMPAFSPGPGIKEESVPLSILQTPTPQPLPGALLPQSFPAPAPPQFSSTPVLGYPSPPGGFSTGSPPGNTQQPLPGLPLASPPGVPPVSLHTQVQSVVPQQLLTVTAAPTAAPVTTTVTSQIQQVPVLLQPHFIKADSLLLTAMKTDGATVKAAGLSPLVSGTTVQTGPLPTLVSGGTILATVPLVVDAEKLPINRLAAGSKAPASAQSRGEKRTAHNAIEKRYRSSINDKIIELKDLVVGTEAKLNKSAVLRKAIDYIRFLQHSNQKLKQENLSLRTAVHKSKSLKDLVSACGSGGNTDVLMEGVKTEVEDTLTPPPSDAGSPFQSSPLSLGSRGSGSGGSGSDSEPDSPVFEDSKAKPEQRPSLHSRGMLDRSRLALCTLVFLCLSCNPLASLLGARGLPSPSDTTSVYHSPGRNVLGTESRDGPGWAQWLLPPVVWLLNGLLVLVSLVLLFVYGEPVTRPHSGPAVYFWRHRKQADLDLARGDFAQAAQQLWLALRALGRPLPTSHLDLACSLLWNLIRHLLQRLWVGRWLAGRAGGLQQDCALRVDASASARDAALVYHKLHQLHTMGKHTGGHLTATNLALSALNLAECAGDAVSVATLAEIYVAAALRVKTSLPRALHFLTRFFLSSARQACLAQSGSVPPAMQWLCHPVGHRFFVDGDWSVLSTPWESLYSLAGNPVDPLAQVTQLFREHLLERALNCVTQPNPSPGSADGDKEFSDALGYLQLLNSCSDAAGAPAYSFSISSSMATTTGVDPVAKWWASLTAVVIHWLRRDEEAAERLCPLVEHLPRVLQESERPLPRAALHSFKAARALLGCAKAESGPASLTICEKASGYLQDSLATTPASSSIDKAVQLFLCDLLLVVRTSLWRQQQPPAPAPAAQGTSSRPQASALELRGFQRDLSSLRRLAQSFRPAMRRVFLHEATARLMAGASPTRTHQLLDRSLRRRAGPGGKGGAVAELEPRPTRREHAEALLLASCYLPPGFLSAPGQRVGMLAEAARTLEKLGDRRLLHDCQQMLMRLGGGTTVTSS
Description: Induction of SREBP degradation in human HepG2 cells at 10 uM preincubated with cycloheximide for 1 hr followed by compound additon by Western blot analysis. It counts as cell-based. The procedure, abridged: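 HepG2 cells pretreated 1 h with cycloheximide at […]. Medium then switched to cycloheximide plus vehicle or compound at […] for varying times. SREBP decay rate followed by Western blot of lysates.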

The subject of data set [3] is HepG2. Description: Cytotoxicity against human HepG2 cells assessed as reduction in cell viability at 10 uM after 24 hrs by CCK8 assay. It counts as functional. A general note: Tetrazolium assays rely on reduction of a dye to a coloured formazan, in cell work by metabolically active cells.
The test system of data set [4] is HepG2. The data set can be described thus: Down regulation of intracellular TG level in human HepG2 cells at 10 uM measured after 24 hrs. The data set is classed as functional, cell-based. The procedure, abridged: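 HepG2 cells grown in six-well plates and exposed 24 h to compound at […]. Cells collected in PBS and sonicated (5 s on, 10 s off, 60 s total). Total cholesterol or triglyceride measured with a colorimetric determination kit.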

Data set [5] concerns HepG2. The data set can be described thus: Down regulation of ACC gene expression in human HepG2 cells by qRT-PCR analysis. The data set is classed as functional, cell-based. Background: In qPCR the cycle at which signal appears reflects the starting amount.
Data set [6] addresses T1, Sterol regulatory element-binding protein 1 (Homo sapiens). The data set can be described thus: Induction of SREBP degradation expressed in human HEK293T cells assessed as increase in SREBP ubiquitination at 10 uM after 24 hrs by Western blot analysis. The data set is classed as cell-based. The procedure, abridged:
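293T cells seeded at 3×10⁶ per dish and transfected next day with flag-SREBP1 or flag-SREBP2 plus HA-ubiquitin. On day 2 medium replaced with DMSO or compound. On day 3 cells lysed in IP buffer and cleared at 12,000 rpm, 4 °C. Supernatant immunoprecipitated overnight at 4 °C with flag antibody or IgG. Ubiquitylated SREBPs detected by Western blot.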

A short description of data set [7]: Oral bioavailability in Sprague-Dawley rat at 10 mg/kg measured upto 24 hrs by LC-MS/MS analysis. The data set is classed as ADME, organism-based. As to conditions: in vivo. The essentials:
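Six SD rats split into two groups of three, dosed 1 mg/kg IV or 10 mg/kg orally. IV blood drawn at 2, 5, 15, 30 min and 1, 2, 4, 6, 8, 12 h. Oral blood drawn at 5, 15, 30 min and 1, 2, 4, 6, 8, 12, 24 h. Serum drug measured by LC/MS/MS. Parameters are the average of three runs.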

Data set [8] deals with Mus musculus. Description: Hypolipidemic activity in high fat diet-fed C57BL/6J mouse assessed as increase in brown fat/body weight ratio at 340 mg/kg/day, po administered for 6 weeks. It counts as functional, organism-based. The procedure, abridged:
(§1)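 Male C57BL/6J mice, six weeks old, fed a 45%-fat diet (HFD) for 15 weeks; chow-fed mice served as controls. Obese mice were randomized to vehicle (0.1% w/v CMC-Na) or 170 or 340 mg/kg, gavaged daily for 6 weeks while diet continued. Body weight, food intake, organ weights, serum lipids, tissue histology (H&E, Oil red O), liver SREBP blots and liver qPCR followed.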

The test system of data set [9] is Mus musculus. Description: Hypolipidemic activity in high fat diet-induced C57BL/6J mouse assessed as reduction in cell size of BAT at 170 to 340 mg/kg, po administered daily for 6 weeks by H and E staining based assay. As to conditions: dose 170-340 mg/kg. It counts as functional, organism-based. The essentials:
as §1

Each structure is given as a SMILES string. Calls of active or inactive are those of the source. The calls are words filed in the database; no cut-off is given here.

In the case of `COc1ccc2c(c1OCC1CCCCC1)CN1CCc3cc4c(cc3C1C2)OCO4` (centres undefined), the Activity entry in the data set on HepG2 [1] is “Dose-Dependent Effect”; in the data set with HepG2 [3], 93%. Moreover, the result (in [2]; with HepG2 [4]; with HepG2 [5]; in data set [6]; in the data set with Mus musculus [8]; in the data set with Mus musculus [9]) was Active. Also, in [7], the bioavailability is 65.1%.

A word on the bioavailability: it is the share of a dose that reaches the circulation, judged against a reference dose that is usually intravenous. The low end stands for poor availability, the high end for good availability.

Values taken from ChEMBL document CHEMBL4837214, “Design, synthesis, and biological evaluation of novel tetrahydroprotoberberine derivatives to reduce SREBPs expression for the treatment of hyperlipidemia” (Eur J Med Chem, 2021).
